B1: Osa-1-4 twister ribozyme (parent)
chain: CCGCCUAACACUGCCAAUGCCGGUCCCAAGCCCGGAUAAAAGUGGAGGGGGCGG

Variants of: B1
Assay: self-cleavage, relative activity (ratio to wild type); higher = more cleavage; co-transcriptional
Outline: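 The 48 positions downstream of the cleavage site in a DNA template for a 54-nucleotide Oryza sativa twister ribozyme carried 97 % wild-type base and 1 % of each other base. After in vitro transcription (2 h, 37 °C) with co-transcriptional self-cleavage, the RNA was reverse-transcribed with a template-switching oligonucleotide, PCR-amplified and deep-sequenced. Relative activity is the fraction cleaved, judged by reads with or without upstream sequence and normalised to wild type.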

Question: With CCGCCUAACACUGCCACUGCCGGUCCCAAGCCCGGAUAAAAGUCGAGGGGGCGG as the variant, how does the self-cleavage read?
Answer: 0.72

Question: Which self-cleavage does the source give for CCGCCUAACACUGCCACUGCCGGUCCCAAGCCCGGAUAAAAGUUGAGGGGGCGG here?
Answer: 0.7

Question: With CCGCCUAACACUGCCACUGCCGGUCCCAAGCCCGGAUAAAAGUGAAGGGGGCGG as the variant, how does the self-cleavage read?
Answer: 0.24

Question: Which self-cleavage does the source give for CCGCCUAACACUGCCACUGCCGGUCCCAAGCCCGGAUAAAAGUGCAGGGGGCGG here?
Answer: 0.05

Question: For CCGCCUAACACUGCCACUGCCGGUCCCAAGCCCGGAUAAAAGUGUAGGGGGCGG, which self-cleavage is on record?
Answer: 0.14

Question: For CCGCCUAACACUGCCACUGCCGGUCCCAAGCCCGGAUAAAAGUGGAAGGGGCGG, which self-cleavage is on record?
Answer: 0.07

Question: For CCGCCUAACACUGCCACUGCCGGUCCCAAGCCCGGAUAAAAGUGGACGGGGCGG, which self-cleavage is on record?
Answer: 0.05

Question: With CCGCCUAACACUGCCACUGCCGGUCCCAAGCCCGGAUAAAAGUGGAUGGGGCGG as the variant, how does the self-cleavage read?
Answer: 0.09

Question: Which self-cleavage does the source give for CCGCCUAACACUGCCACUGCCGGUCCCAAGCCCGGAUAAAAGUGGAGAGGGCGG here?
Answer: 0.05

Question: For CCGCCUAACACUGCCACUGCCGGUCCCAAGCCCGGAUAAAAGUGGAGCGGGCGG, which self-cleavage is on record?
Answer: 0.03

Question: Which self-cleavage does the source give for CCGCCUAACACUGCCACUGCCGGUCCCAAGCCCGGAUAAAAGUGGAGUGGGCGG here?
Answer: 0.03

Question: Which self-cleavage does the source give for CCGCCUAACACUGCCACUGCCGGUCCCAAGCCCGGAUAAAAGUGGAGGAGGCGG here?
Answer: 0.05

Question: With CCGCCUAACACUGCCACUGCCGGUCCCAAGCCCGGAUAAAAGUGGAGGCGGCGG as the variant, how does the self-cleavage read?
Answer: 0.04

Question: Which self-cleavage does the source give for CCGCCUAACACUGCCACUGCCGGUCCCAAGCCCGGAUAAAAGUGGAGGUGGCGG here?
Answer: 0.05

Question: With CCGCCUAACACUGCCACUGCCGGUCCCAAGCCCGGAUAAAAGUGGAGGGAGCGG as the variant, how does the self-cleavage read?
Answer: 0.51

Question: For CCGCCUAACACUGCCACUGCCGGUCCCAAGCCCGGAUAAAAGUGGAGGGCGCGG, which self-cleavage is on record?
Answer: 0.9

Question: Which self-cleavage does the source give for CCGCCUAACACUGCCACUGCCGGUCCCAAGCCCGGAUAAAAGUGGAGGGUGCGG here?
Answer: 0.86

Question: For CCGCCUAACACUGCCACUGCCGGUCCCAAGCCCGGAUAAAAGUGGAGGGGACGG, which self-cleavage is on record?
Answer: 0.32

Question: With CCGCCUAACACUGCCACUGCCGGUCCCAAGCCCGGAUAAAAGUGGAGGGGCCGG as the variant, how does the self-cleavage read?
Answer: 0.13

Question: For CCGCCUAACACUGCCACUGCCGGUCCCAAGCCCGGAUAAAAGUGGAGGGGUCGG, which self-cleavage is on record?
Answer: 0.22

Question: For CCGCCUAACACUGCCACUGCCGGUCCCAAGCCCGGAUAAAAGUGGAGGGGGCAG, which self-cleavage is on record?
Answer: 0.86

Question: For CCGCCUAACACUGCCACUGCCGGUCCCAAGCCCGGAUAAAAGUGGAGGGGGCCG, which self-cleavage is on record?
Answer: 0.1

Question: For CCGCCUAACACUGCCACUGCCGGUCCCAAGCCCGGAUAAAAGUGGAGGGGGCUG, which self-cleavage is on record?
Answer: 0.36

Question: Which self-cleavage does the source give for CCGCCUAACACUGCCACUGCCGGUCCCAAGCCCGGAUAAAAGUGGAGGGGGCGA here?
Answer: 0.9

Question: For CCGCCUAACACUGCCACUGCCGGUCCCAAGCCCGGAUAAAAGUGGAGGGGGCGC, which self-cleavage is on record?
Answer: 0.87

Question: With CCGCCUAACACUGCCACUGCCGGUCCCAAGCCCGGAUAAAAGUGGAGGGGGCGU as the variant, how does the self-cleavage read?
Answer: 0.91

Question: Which self-cleavage does the source give for CCGCCUAACACAGCCACUGCCGGUCCCAAGCCCGGAUAAAAGUGGAGGGGGCGG here?
Answer: 0.15

Question: For CCGCCUAACACCGCCACUGCCGGUCCCAAGCCCGGAUAAAAGUGGAGGGGGCGG, which self-cleavage is on record?
Answer: 0.08

Question: For CCGCCUAACACGGCCACUGCCGGUCCCAAGCCCGGAUAAAAGUGGAGGGGGCGG, which self-cleavage is on record?
Answer: 0.18

Question: For CCGCCUAACACUGCCACAGCCGGUCCCAAGCCCGGAUAAAAGUGGAGGGGGCGG, which self-cleavage is on record?
Answer: 0.78

Question: With CCGCCUAACACUGCCACCGCCGGUCCCAAGCCCGGAUAAAAGUGGAGGGGGCGG as the variant, how does the self-cleavage read?
Answer: 0.57

Question: With CCGCCUAACACUGCCACGGCCGGUCCCAAGCCCGGAUAAAAGUGGAGGGGGCGG as the variant, how does the self-cleavage read?
Answer: 0.79

Question: Which self-cleavage does the source give for CCGCCUAACACUGCCACUGCCGGACCCAAGCCCGGAUAAAAGUGGAGGGGGCGG here?
Answer: 0.03

Question: Which self-cleavage does the source give for CCGCCUAACACUGCCACUGCCGGCCCCAAGCCCGGAUAAAAGUGGAGGGGGCGG here?
Answer: 0.05

Question: For CCGCCUAACACUGCCACUGCCGGGCCCAAGCCCGGAUAAAAGUGGAGGGGGCGG, which self-cleavage is on record?
Answer: 0.02

Question: For CCGCCUAACACUGCCACUGCCGGUCCCAAGCCCGGAAAAAAGUGGAGGGGGCGG, which self-cleavage is on record?
Answer: 0.41

Question: For CCGCCUAACACUGCCACUGCCGGUCCCAAGCCCGGACAAAAGUGGAGGGGGCGG, which self-cleavage is on record?
Answer: 0.85

Question: With CCGCCUAACACUGCCACUGCCGGUCCCAAGCCCGGAGAAAAGUGGAGGGGGCGG as the variant, how does the self-cleavage read?
Answer: 0.81

Question: Which self-cleavage does the source give for CCGCCUAACACUGCCACUGCCGGUCCCAAGCCCGGAUAAAAGAGGAGGGGGCGG here?
Answer: 0.64

Question: With CCGCCUAACACUGCCACUGCCGGUCCCAAGCCCGGAUAAAAGCGGAGGGGGCGG as the variant, how does the self-cleavage read?
Answer: 0.58

Question: For CCGCCUAACACUGCCACUGCCGGUCCCAAGCCCGGAUAAAAGGGGAGGGGGCGG, which self-cleavage is on record?
Answer: 0.26

Question: For CCGCCUAACACUGCCAGUGCCGGUCCCAAGCCCGGAUAAAAGUGGAGGGGGCGG, which self-cleavage is on record?
Answer: 0.97

Question: For CCGCCUCACACUGCCAGUGCCGGUCCCAAGCCCGGAUAAAAGUGGAGGGGGCGG, which self-cleavage is on record?
Answer: 0.08

Question: Which self-cleavage does the source give for CCGCCUGACACUGCCAGUGCCGGUCCCAAGCCCGGAUAAAAGUGGAGGGGGCGG here?
Answer: 0.49

Question: Which self-cleavage does the source give for CCGCCUUACACUGCCAGUGCCGGUCCCAAGCCCGGAUAAAAGUGGAGGGGGCGG here?
Answer: 0.1

Question: Which self-cleavage does the source give for CCGCCUACCACUGCCAGUGCCGGUCCCAAGCCCGGAUAAAAGUGGAGGGGGCGG here?
Answer: 0.12

Question: With CCGCCUAGCACUGCCAGUGCCGGUCCCAAGCCCGGAUAAAAGUGGAGGGGGCGG as the variant, how does the self-cleavage read?
Answer: 0.63

Question: With CCGCCUAUCACUGCCAGUGCCGGUCCCAAGCCCGGAUAAAAGUGGAGGGGGCGG as the variant, how does the self-cleavage read?
Answer: 0.49

— the RNAGym collection of RNA variant scans (doi:10.1002/anie.201605470)
